The text below walks through data of PubChem BioAssay.

Calls of active or inactive are those of the source.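 Rule for the calls, unless noted: active = viability at or below 30% in both replicate assays; inconclusive = viability at or below 30% in just one of the two assays; inactive = the rest.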

Test [1] is described as follows: reducers of endogenous Her2 protein level, primary screen, SKBR3 breast tumor cells, AlphaScreen, ATP viability (AID 461;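 active = Her2 level under about 52% in both replicate screens, with viability over 70% of control, limit read from the data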;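 for Her2 level: lower value means less Her2 protein in the cells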;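 for viability: percent of carrier control wells set as 100% viability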). The note with it: 18-24 h, measured here: SKBR3 viability, ATP luminescence, at 10 µM. Background: In Alpha technology, singlet oxygen from a donor bead excites a nearby acceptor bead.
The target of test [2] is Receptor tyrosine-protein kinase erbB-2 (Homo sapiens) (UniProt P04626). The test is described as above. As to conditions: 18-24 h, at 10 µM, stronger effect = lower value.
Test [3] can be described thus: SK-BR-3 cell growth inhibitors, pilot screen, 24 h, human (AID 572;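 active = viability at or below 10% of carrier control in both of two separate runs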;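 note: compound exposure lasted between 18 and 24 h rather than exactly 24 h; 100% = carrier-treated control wells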). As to conditions: SK-BR-3 viability, CellTiter-Glo luminescence, at 10 µM, stronger effect = lower value.
A short description of test [4]: HUVEC growth inhibition – cell-based, human, primary screen (AID 575).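 Note: 100% = median of untreated cell wells with 0.1% DMSO on each plate.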 As to conditions: HUVEC proliferation, CellTiter-Glo luminescence, 72 h; at 10 µM; stronger effect = lower value. The procedure, abridged: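 Test system: primary human umbilical vein endothelial cells; medium: endothelial basal medium with 2% FBS plus growth supplements; dosing: 10 µM compound only; times: 72 h treatment at 37 °C; signal: CTG luminescence; read-out: % viability relative to median vehicle-well signal on each plate; control set: vehicle and MePR control wells; plate: 384-well, collagen-coated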
On the technique in general: Cellular ATP, detected with luciferase, serves as a proxy for viable cell number.

Test [5] is described as follows: growth inhibitors of H69AR lung tumor, primary screen, human, duplicate replicates (AID 580;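 active = viability at or under a set limit in both replicates, limit being median viability minus 3 SD, cut at about 48% in these data, passing the limit was not always enough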;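 note: 100% = mean luminescence of untreated wells and 0% = no signal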). The note with it: H69AR lung tumor cells viability, ATP luminescence, 72 h; at 10 µM; stronger effect = lower value.
Test [6] can be described thus: reversal of MRP1-mediated doxorubicin resistance, pilot screen, H69AR cells, doxorubicin co-treatment (AID 601;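 active = viability loss from added drug above about 55%, and viability with drug at most 40%, in both replicates, limit read from the data, passing the limit was not always enough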). As to conditions: CellTiter-Glo, 72 h, at 10 µM; for differential viability (reversal): stronger effect = higher value.
The nature of test [7]: 384-well plate pilot, post-Golgi transport modulator project, inhibition of yeast transport mutant growth (AID 636; in the data active = inhibition above about 31%). The note with it: absorbance 615 nm, about 18 h, stronger effect = higher value.
A short description of test [8]: growth suppression of yeast trafficking mutant, preliminary HTS, modulators of trafficking downstream of Golgi apparatus project, 1536-format plate, OD 615 nm (AID 637; in the data active = inhibition above about 30%). The note with it: yeast transport mutant growth, absorbance 615 nm, 18 h; stronger effect = higher value.
The mark [9] stands for this setting: H69AR cells + 2 uM doxorubicin, measured here: viability with 2 uM doxorubicin, stronger effect = lower value.
[10] abbreviates: H69AR cells, compound alone cytotoxicity.

Broadly, the viability is a read-out of living cells in per cent, often relative to untreated cells. The inhibition is the relative decrease from the control value, in per cent.

Sequence of Receptor tyrosine-protein kinase erbB-2 (Homo sapiens) (P04626 whole entry, looked up): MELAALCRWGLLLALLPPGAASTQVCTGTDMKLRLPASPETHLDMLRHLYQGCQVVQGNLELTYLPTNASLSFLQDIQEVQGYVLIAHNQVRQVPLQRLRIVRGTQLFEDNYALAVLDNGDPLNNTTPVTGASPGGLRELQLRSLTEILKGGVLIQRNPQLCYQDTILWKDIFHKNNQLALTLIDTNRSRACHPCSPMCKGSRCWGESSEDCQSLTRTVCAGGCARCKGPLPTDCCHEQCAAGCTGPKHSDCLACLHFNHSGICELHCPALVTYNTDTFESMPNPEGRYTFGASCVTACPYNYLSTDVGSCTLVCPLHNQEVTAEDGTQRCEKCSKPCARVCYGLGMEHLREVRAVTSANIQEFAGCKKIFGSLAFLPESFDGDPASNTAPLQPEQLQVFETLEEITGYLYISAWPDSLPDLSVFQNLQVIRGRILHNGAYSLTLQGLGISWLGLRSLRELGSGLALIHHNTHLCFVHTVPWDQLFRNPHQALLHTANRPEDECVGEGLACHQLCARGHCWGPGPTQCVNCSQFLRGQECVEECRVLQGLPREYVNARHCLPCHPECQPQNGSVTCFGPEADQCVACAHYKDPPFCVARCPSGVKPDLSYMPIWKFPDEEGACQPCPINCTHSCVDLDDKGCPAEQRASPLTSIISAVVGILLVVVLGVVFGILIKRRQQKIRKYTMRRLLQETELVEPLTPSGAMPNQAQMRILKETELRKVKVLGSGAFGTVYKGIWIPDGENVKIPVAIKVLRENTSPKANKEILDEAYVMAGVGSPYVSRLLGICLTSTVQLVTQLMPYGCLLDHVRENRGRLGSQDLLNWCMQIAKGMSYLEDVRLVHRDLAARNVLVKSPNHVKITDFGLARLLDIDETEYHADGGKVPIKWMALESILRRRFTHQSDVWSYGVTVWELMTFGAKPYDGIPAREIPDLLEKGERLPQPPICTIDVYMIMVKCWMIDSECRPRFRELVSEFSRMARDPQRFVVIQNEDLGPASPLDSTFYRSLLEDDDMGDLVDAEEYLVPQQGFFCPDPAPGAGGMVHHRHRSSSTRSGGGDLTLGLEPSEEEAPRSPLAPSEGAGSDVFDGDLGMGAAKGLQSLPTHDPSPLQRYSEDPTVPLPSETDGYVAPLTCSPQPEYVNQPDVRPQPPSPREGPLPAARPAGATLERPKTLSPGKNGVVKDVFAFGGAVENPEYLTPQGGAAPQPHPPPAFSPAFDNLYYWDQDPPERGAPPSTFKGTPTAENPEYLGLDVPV

`COCCN(CCOC)C(=O)c1sc2nc(-c3ccccc3)cn2c1C`: the viability is 93% in test [1]; 93% (inactive) in test [3]; 82.4% (inactive) in test [4]; 93.1% (inactive) in test [5]; 82.7% in test [6] (setting [9]); 93.1% in test [6] (setting [10]). Moreover, in test [2], the Her2 level is 78% (inactive). Also, the differential viability (reversal) in test [6] (H69AR cells + 2 uM doxorubicin) was 10.4% (inactive). Moreover, the inhibition in test [7] was -3.82% (inactive); in test [8] it was -5% (inactive).
As for `Cc1cc(C)cc(NC(=O)c2nnn(Cc3cc(C)ccc3C)c2N)c1`, the viability in test [1] was 111%; in test [3] it was 111% (inactive); in test [4] it was 71.3% (inactive); in test [5], 88.1% (inactive); in test [6] (setting [9]) it was 90.9%; in test [6] (setting [10]), 88.1%. For the same molecule, the Her2 level in test [2] is 92% (inactive). Moreover, the differential viability (reversal) in test [6] (H69AR cells + 2 uM doxorubicin) was -2.83% (inactive). The inhibition in test [7] is -0.8% (inactive); in test [8], -1.33% (inactive).
On to `Cc1ccc(S(=O)(=O)N2CCCC(c3nnc4n3-c3ccccc3SC4)C2)cc1` (stereo not given), for which the viability in test [1] was 78%; in test [3] it was 78% (inactive); in test [4] it was 87.2% (inactive); in test [5] it was 76.5% (inactive); in test [6] (setting [9]) it was 72%; in test [6] (setting [10]), 76.5%. For the same molecule, in test [2], the Her2 level is 71.5% (inactive). Moreover, in test [6] (H69AR cells + 2 uM doxorubicin), the differential viability (reversal) was 4.54% (inactive). Further, the inhibition in test [7] was -8.67% (inactive); in test [8] it was 4.92% (inactive).
For `COc1cccc2cc(C(=O)N3CCc4ccccc43)c(=O)oc12`, the viability is 92% in test [1]; 92% (inactive) in test [3]; 95.2% (inactive) in test [4]; 94.2% (inactive) in test [5]; 90% in test [6] (setting [9]); 94.2% in test [6] (setting [10]). Also, the Her2 level in test [2] was 74% (inactive). Further, in test [6] (H69AR cells + 2 uM doxorubicin), the differential viability (reversal) was 4.2% (inactive). Moreover, the inhibition in test [7] was -3.03% (inactive); in test [8] it was 0.63% (inactive).
As to `O=C(Nc1ccc2c(c1)OCO2)c1ccc(Br)c(S(=O)(=O)N2CCCC2)c1`, the viability in test [1] was 98.5%; in test [3], 98.5% (inactive); in test [4], 58% (inactive); in test [5], 94% (inactive); in test [6] (setting [9]), 92.2%; in test [6] (setting [10]), 94%. In test [2], the Her2 level was 80.5% (inactive). The differential viability (reversal) in test [6] (H69AR cells + 2 uM doxorubicin) was 1.82% (inactive). In addition, the inhibition in test [7] is -1.32% (inactive); in test [8] it was -0.16% (inactive).
As for `COc1ccc(CCNc2oc(-c3ccco3)nc2C#N)cc1`, the viability in test [1] was 95%; in test [3], 95% (inactive); in test [4], 96.7% (inactive); in test [5], 94.6% (inactive); in test [6] (setting [9]), 98.3%; in test [6] (setting [10]), 94.6%. For the same molecule, the Her2 level in test [2] was 81.5% (inactive). Besides, the differential viability (reversal) in test [6] (H69AR cells + 2 uM doxorubicin) was -3.7% (inactive). The inhibition in test [7] is -3.07% (inactive); in test [8], 3.93% (inactive).
Consider `CCCC(=O)Nc1ccccc1NC(=O)CN(C)S(=O)(=O)c1ccc(C)cc1`, for which the viability in test [1] was 97%; in test [3], 97% (inactive); in test [4], 103% (inactive); in test [5], 98.9% (inactive); in test [6] (setting [9]), 89.6%; in test [6] (setting [10]), 98.9%. Besides, the Her2 level in test [2] was 114% (inactive). Besides, in test [6] (H69AR cells + 2 uM doxorubicin), the differential viability (reversal) was 9.23% (inactive). For the same molecule, the inhibition is -4.8% (inactive) in test [7] and -4.84% (inactive) in test [8].
For the molecule `Cc1cc(C(=O)CSCCCn2c(=O)[nH]c3ccccc32)c(C)n1C`, the viability in test [1] is 105%; in test [3], 105% (inactive); in test [4], 110% (inactive); in test [5], 98.1% (inactive); in test [6] (setting [9]), 88.7%; in test [6] (setting [10]), 98.1%. The Her2 level in test [2] is 98% (inactive). The differential viability (reversal) in test [6] (H69AR cells + 2 uM doxorubicin) is 9.45% (inactive). Besides, the inhibition in test [7] is 0.41% (inactive); in test [8], -5.08% (inactive).
In the case of `Cc1ccnc(NS(=O)(=O)c2ccc(NC(=O)Cc3cccs3)cc2)n1`, the viability is 94.5% in test [1]; 94.5% (inactive) in test [3]; 87.6% (inactive) in test [4]; 100% (inactive) in test [5]; 91.9% in test [6] (setting [9]); 100% in test [6] (setting [10]). Further, in test [2], the Her2 level was 111% (inactive). Also, in test [6] (H69AR cells + 2 uM doxorubicin), the differential viability (reversal) was 8.61% (inactive). The figures for the inhibition in test [7] and in test [8] were 2.84% (inactive) and -2.79% (inactive), respectively.
Turning to `CCC(=O)Nc1cc(C)c(NC(=O)C23CC4CC(CC(C4)C2)C3)cn1`, the viability in test [1] is 106%; in test [3], 106% (inactive); in test [4], 84.9% (inactive); in test [5] it was 107% (inactive); in test [6] (setting [9]), 98%; in test [6] (setting [10]) it was 107%. The Her2 level in test [2] is 85% (inactive). Also, the differential viability (reversal) in test [6] (H69AR cells + 2 uM doxorubicin) is 8.51% (inactive). Moreover, the figures for the inhibition in test [7] and in test [8] were -3.65% (inactive) and -2.62% (inactive), respectively.
With `O=C(O)CCn1c(SCc2ccccc2)nc2ccccc21`, the viability in test [1] is 116%; in test [3], 116% (inactive); in test [4], 112% (inactive); in test [5], 89.3% (inactive); in test [6] (setting [9]), 77%; in test [6] (setting [10]), 89.3%. Further, the Her2 level in test [2] is 107% (inactive). Moreover, the differential viability (reversal) in test [6] (H69AR cells + 2 uM doxorubicin) is 12.2% (inactive). Besides, the inhibition was -5.73% (inactive) in test [7] and 5.65% (inactive) in test [8].
With `Oc1ccc(N2CCN(C(c3cccnc3)c3nnnn3Cc3ccccc3)CC2)cc1` (stereo not given), the viability is 85% in test [1]; 85% (inactive) in test [3]; 83.5% (inactive) in test [4]; 90.2% (inactive) in test [5]; 92.9% in test [6] (setting [9]); 90.2% in test [6] (setting [10]). Also, in test [2], the Her2 level was 92% (inactive). Moreover, the differential viability (reversal) in test [6] (H69AR cells + 2 uM doxorubicin) is -2.76% (inactive). In addition, the inhibition was -4.74% (inactive) in test [7] and -2% (inactive) in test [8].
As to `Cc1cc(=O)[nH]c(SCC(=O)NCc2ccco2)n1`, the viability is 95% in test [1]; 95% (inactive) in test [3]; 88.6% (inactive) in test [4]; 94.6% (inactive) in test [5]; 100% in test [6] (setting [9]); 94.6% in test [6] (setting [10]). Also, in test [2], the Her2 level is 106% (inactive). Besides, the differential viability (reversal) in test [6] (H69AR cells + 2 uM doxorubicin) is -5.85% (inactive). Moreover, the inhibition in test [7] is -5.48% (inactive); in test [8] it was -2.38% (inactive).
On to `O=C(NCc1ccco1)c1c2c(nc3ccccc13)CCC2`, for which the viability was 108% in test [1]; 108% (inactive) in test [3]; 82.4% (inactive) in test [4]; 80.7% (inactive) in test [5]; 77.5% in test [6] (setting [9]); 80.7% in test [6] (setting [10]). In addition, in test [2], the Her2 level is 80% (inactive). Also, the differential viability (reversal) in test [6] (H69AR cells + 2 uM doxorubicin) was 3.16% (inactive). Moreover, the figures for the inhibition in test [7] and in test [8] were -6.4% (inactive) and 3.23% (inactive), respectively.
